From publication PMC2903386 (The Journal of Biological Chemistry, 2010)
Each block holds one molecule with its values, some of them ahead of it.

Tests used:
[1] = molecular target: MMP-2 (Homo sapiens, UniProt P08253); test: Cleavage by purified MMP-2; type: in vitro ADME; conditions: 5 μM Cy5-labeled peptide, 50 nM enzyme, 2 h, Tricine gel, UVP software
How it was run: (§1)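 Commercial active purified enzymes were each used at 50 nM with 5 μM Cy5-labeled test peptide in the manufacturer's recommended buffer. The figure legend gives 2 h; the methods text gives 4 h. Samples were boiled 1 min in Tricine sample buffer, run on 10–20% Tricine gels and imaged (ex 628 ± 20 nm, em >700 nm). Percent cleaved versus uncleaved was quantitated from gel fluorescence.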

[2] = molecular target: MMP-9 (Homo sapiens, UniProt P14780); test: Cleavage by purified MMP-9; type: in vitro ADME; conditions: 5 μM Cy5-labeled peptide, 50 nM enzyme, 2 h, Tricine gel, UVP software
How it was run: as §1

[3] = system: MMP-14; test: Cleavage by purified MMP-14; type: in vitro ADME
How it was run: as §1

[4] = molecular target: kallikrein 5 (Homo sapiens, UniProt Q9Y337); test: Cleavage by purified kallikrein 5; type: in vitro ADME; conditions: 5 μM Cy5-labeled peptide, 50 nM enzyme, 2 h, Tricine gel, UVP software
Sequence of kallikrein 5 (Q9Y337 67-293 limits assumed): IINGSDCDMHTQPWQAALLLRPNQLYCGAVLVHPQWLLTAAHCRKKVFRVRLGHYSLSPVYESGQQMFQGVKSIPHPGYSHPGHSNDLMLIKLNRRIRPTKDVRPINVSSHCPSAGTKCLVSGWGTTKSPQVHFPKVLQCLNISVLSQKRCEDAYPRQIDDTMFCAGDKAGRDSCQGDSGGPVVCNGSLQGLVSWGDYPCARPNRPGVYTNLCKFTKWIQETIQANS
How it was run: as §1

[5] = molecular target: thrombin (Homo sapiens, UniProt P00734); test: Cleavage by purified thrombin; type: in vitro ADME; conditions: 5 μM Cy5-labeled peptide, 50 nM enzyme, 2 h, Tricine gel, UVP software
How it was run: as §1

[6] = molecular target: urokinase plasminogen activator (Homo sapiens, UniProt P00749); test: Cleavage by purified urokinase plasminogen activator; type: in vitro ADME
How it was run: as §1

[7] = molecular target: tissue plasminogen activator (Homo sapiens, UniProt P00750); test: Cleavage by purified tissue plasminogen activator; type: in vitro ADME; conditions: 5 μM Cy5-labeled peptide, 50 nM enzyme, 2 h, Tricine gel, UVP software
Sequence of tissue plasminogen activator (P00750 36-562): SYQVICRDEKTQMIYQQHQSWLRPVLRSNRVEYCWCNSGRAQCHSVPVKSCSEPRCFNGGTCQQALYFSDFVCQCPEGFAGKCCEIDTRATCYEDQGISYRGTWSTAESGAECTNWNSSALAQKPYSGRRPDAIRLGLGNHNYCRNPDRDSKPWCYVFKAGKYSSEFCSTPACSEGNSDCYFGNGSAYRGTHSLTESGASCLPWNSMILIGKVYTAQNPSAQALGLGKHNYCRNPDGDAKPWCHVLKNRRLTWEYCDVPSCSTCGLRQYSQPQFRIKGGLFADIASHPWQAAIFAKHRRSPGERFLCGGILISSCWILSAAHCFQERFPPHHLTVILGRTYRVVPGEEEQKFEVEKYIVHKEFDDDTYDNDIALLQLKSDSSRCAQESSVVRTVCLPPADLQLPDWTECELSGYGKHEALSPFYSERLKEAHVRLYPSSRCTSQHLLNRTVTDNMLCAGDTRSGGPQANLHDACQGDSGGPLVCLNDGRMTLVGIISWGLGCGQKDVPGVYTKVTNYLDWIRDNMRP
How it was run: as §1

[8] = system: factor VIIa; test: Cleavage by purified factor VIIa; type: in vitro ADME; conditions: human
How it was run: as §1

[9] = molecular target: factor IXa (Homo sapiens, UniProt P00740); test: Cleavage by purified factor IXa; type: in vitro ADME; conditions: 5 μM Cy5-labeled peptide, 50 nM enzyme, 2 h, Tricine gel, UVP software
How it was run: as §1

[10] = molecular target: factor Xa (Homo sapiens, UniProt P00742); test: Cleavage by purified factor Xa; type: in vitro ADME; conditions: 5 μM Cy5-labeled peptide, 50 nM enzyme, 2 h, Tricine gel, UVP software
Sequence of factor Xa (P00742 235-488 limits assumed): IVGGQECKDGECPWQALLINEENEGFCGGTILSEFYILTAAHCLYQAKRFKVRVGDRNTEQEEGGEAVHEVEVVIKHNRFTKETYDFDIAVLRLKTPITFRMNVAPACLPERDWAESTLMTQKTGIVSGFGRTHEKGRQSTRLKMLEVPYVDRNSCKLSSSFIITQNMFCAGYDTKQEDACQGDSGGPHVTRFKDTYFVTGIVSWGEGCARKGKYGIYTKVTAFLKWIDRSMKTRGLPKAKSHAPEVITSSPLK
Sequence of factor Xa (P00742 41-179 partner limits assumed): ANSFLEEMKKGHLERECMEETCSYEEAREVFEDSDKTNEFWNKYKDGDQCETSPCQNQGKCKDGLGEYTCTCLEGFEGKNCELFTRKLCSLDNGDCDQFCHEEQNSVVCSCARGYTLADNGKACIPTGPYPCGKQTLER
How it was run: as §1

[11] = molecular target: factor XIa (Homo sapiens, UniProt P03951); test: Cleavage by purified factor XIa; type: in vitro ADME; conditions: 5 μM Cy5-labeled peptide, 50 nM enzyme, 2 h, Tricine gel, UVP software
Sequence of factor XIa (P03951 388-625 limits assumed): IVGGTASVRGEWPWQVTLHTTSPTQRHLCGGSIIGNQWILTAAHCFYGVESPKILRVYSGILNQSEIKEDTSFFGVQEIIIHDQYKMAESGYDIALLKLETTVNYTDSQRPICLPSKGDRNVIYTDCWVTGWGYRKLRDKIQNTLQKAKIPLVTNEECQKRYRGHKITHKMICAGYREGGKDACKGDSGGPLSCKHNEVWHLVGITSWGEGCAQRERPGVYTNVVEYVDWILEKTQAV
Sequence of factor XIa (P03951 19-387 partner limits assumed): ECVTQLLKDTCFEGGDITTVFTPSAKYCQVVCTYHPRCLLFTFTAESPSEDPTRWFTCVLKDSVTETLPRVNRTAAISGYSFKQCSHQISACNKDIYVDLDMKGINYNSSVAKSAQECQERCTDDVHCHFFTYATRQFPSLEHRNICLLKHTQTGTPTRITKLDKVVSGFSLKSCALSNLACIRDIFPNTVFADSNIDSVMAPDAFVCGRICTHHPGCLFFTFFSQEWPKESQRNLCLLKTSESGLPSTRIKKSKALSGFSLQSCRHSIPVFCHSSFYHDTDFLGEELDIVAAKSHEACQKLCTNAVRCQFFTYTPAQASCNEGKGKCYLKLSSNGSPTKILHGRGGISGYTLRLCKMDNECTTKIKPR
How it was run: as §1

[12] = molecular target: factor XIIa (Homo sapiens, UniProt P00748); test: Cleavage by purified factor XIIa; type: in vitro ADME; conditions: 5 μM Cy5-labeled peptide, 50 nM enzyme, 2 h, Tricine gel, UVP software
Sequence of factor XIIa (P00748 373-615 limits assumed): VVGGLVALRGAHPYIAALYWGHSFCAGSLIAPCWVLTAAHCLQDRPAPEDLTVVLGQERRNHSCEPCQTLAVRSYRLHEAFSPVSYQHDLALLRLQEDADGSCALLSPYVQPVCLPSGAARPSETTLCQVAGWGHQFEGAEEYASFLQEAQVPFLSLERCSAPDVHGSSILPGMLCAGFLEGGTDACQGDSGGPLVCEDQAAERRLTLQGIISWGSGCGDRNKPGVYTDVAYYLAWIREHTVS
How it was run: as §1

[13] = molecular target: cathepsin B (Homo sapiens, UniProt P07858); test: Cleavage by purified cathepsin B; type: in vitro ADME; conditions: 5 μM Cy5-labeled peptide, 50 nM enzyme, 2 h, Tricine gel, UVP software
How it was run: as §1

[14] = molecular target: cathepsin L (Homo sapiens, UniProt P07711); test: Cleavage by purified cathepsin L; type: in vitro ADME; conditions: 5 μM Cy5-labeled peptide, 50 nM enzyme, 2 h, Tricine gel, UVP software
How it was run: as §1

[15] = system: cathepsin H; test: Cleavage by purified cathepsin H; type: in vitro ADME; conditions: human
How it was run: as §1

[16] = molecular target: MMP-8 (Homo sapiens, UniProt P22894); test: Cleavage by purified MMP-8; type: in vitro ADME; conditions: purified enzyme; data not shown
Sequence of MMP-8 (Homo sapiens, UniProt P22894) (P22894 101-467, species assumed): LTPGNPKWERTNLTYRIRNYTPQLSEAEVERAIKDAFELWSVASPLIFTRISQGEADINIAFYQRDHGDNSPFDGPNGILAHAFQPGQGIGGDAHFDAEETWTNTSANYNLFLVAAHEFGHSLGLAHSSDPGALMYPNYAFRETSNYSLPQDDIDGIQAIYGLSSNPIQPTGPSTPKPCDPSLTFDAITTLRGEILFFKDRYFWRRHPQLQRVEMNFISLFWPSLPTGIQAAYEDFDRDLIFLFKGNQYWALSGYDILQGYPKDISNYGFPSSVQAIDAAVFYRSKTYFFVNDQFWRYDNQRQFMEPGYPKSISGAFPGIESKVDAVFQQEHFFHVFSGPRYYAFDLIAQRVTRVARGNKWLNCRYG

[17] = molecular target: MMP-13 (Homo sapiens, UniProt P45452); test: Cleavage by purified MMP-13; type: in vitro ADME; conditions: purified enzyme; data not shown
[18] = molecular target: matriptase (Homo sapiens, UniProt Q9Y5Y6); test: Cleavage by purified matriptase; type: in vitro ADME; conditions: purified enzyme; data not shown
Sequence of matriptase (Homo sapiens, UniProt Q9Y5Y6) (Q9Y5Y6 615-855 limits assumed, species assumed): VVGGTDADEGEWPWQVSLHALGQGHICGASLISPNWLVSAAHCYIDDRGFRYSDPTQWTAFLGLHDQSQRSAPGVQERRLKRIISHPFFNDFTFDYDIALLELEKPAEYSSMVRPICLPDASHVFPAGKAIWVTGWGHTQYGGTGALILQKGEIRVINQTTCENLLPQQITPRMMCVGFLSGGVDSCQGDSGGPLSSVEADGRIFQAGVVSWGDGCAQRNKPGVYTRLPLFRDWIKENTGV

[19] = molecular target: legumain (Homo sapiens, UniProt Q99538); test: Cleavage by purified legumain; type: in vitro ADME; conditions: purified enzyme; data not shown
Sequence of legumain (Homo sapiens, UniProt Q99538) (Q99538 18-323 limits assumed, species assumed): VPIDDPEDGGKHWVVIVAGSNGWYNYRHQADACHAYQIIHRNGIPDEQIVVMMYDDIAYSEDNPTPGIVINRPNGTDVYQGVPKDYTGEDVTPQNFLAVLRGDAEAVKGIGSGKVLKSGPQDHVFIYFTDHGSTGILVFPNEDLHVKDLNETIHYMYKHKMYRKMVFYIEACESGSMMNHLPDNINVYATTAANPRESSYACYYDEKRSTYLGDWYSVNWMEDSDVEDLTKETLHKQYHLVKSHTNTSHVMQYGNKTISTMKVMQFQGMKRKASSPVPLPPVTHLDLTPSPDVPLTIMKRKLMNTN

[20] = molecular target: MMP12 (Homo sapiens, UniProt P39900); test: Cleavage by purified MMP12; type: in vitro ADME; conditions: purified enzyme; at times only visible upon gel overexposure
Sequence of MMP12 (P39900 106-268 limits assumed): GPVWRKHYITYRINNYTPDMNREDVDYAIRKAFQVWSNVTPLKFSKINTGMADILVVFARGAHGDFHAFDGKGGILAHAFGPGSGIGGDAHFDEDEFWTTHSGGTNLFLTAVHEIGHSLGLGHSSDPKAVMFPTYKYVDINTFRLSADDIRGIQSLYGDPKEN

[21] = molecular target: pancreatic elastase (Sus scrofa, UniProt P00772); test: Cleavage by pancreatic elastase; type: in vitro ADME, porcine; conditions: 5 μM Cy5-labeled peptide, pancreatic elastase (ELA-1), gel
Sequence of pancreatic elastase (P00772 27-266): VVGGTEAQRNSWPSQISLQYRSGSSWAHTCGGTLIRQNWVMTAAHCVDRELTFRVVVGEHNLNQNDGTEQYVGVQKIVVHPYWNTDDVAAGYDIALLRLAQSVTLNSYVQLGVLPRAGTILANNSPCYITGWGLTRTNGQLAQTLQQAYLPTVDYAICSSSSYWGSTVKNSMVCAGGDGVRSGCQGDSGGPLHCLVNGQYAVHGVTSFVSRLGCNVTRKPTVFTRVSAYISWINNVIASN
How it was run: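 5 μM Cy5-labeled test peptide was exposed to pancreatic elastase (ELA-1), with or without 60 μM α1-antitrypsin. Neutrophil/leukocyte elastase (two sources) and tumor extract (2.0 to 0.25%) were tested in parallel. Cleavage was read from fluorescent Tricine gel electrophoresis.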

[22] = molecular target: leukocyte elastase (Homo sapiens, UniProt P08246); test: Cleavage by leukocyte elastase; type: in vitro ADME; conditions: 5 μM Cy5-labeled peptide, leukocyte elastase (ELA-2 from a different source), gel
Sequence of leukocyte elastase (P08246 30-267): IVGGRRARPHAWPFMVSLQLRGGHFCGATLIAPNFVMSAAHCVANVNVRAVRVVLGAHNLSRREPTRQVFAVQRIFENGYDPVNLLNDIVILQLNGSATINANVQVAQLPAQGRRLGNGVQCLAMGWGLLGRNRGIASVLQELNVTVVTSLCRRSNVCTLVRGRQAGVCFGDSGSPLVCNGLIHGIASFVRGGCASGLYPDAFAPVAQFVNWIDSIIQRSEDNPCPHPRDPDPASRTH
How it was run: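 Commercial active-form purified enzyme at 50 nm was incubated with 5 μm Cy5-labeled peptide in the manufacturer's recommended buffer. Samples were mixed with Tricine sample buffer, boiled 1 min, and resolved on 10–20% Tricine acrylamide gels. Gels were imaged quantitatively at excitation 628 ± 20 nm and emission >700 nm, and the percentage of cleaved versus uncleaved peptide was quantified.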

[23] = Tumor standardized uptake value; type: in vivo; conditions: PyMT, mouse, iv, 10 nmol
[24] = Tumor uptake; type: in vivo; conditions: nude, mouse, tumor (MDA-MB-435 M4A4 xenograft), iv, 10 nmol
How it was run: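 After imaging, mice were euthanized with isoflurane. 30 mg of each tissue was homogenized in 100 μl Tris pH 7.6 with 1% SDS, heated to 85 °C for 10 min, microwaved 10 s and spun at 20,500 × g for 15 min, then imaged. Tissue-specific spiked standards calibrated fluorescence. SUV = tissue peptide molality ÷ injected dose (mol/kg body weight). Values are means ± S.D.; two-tailed t tests.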

[25] = system: PyMT mammary tumors; test: Fluorescence imaging contrast in PyMT tumor-bearing mice; type: in vivo, mouse; conditions: live mice, 100 μl of 100 μM Cy5-labeled ACPP, imaged 6 h post injection
How it was run: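 PyMT transgenic mice bearing spontaneous mammary tumors were anesthetized with ketamine 80 mg/kg plus midazolam 5 mg/kg (1:1) and weighed. They were injected via the tail vein with Cy5 peptide: free peptide 100 μl of 100 μM (10 nmol) or albumin-reactive peptide 100 μl of 30 μM (3 nmol). Maestro imaging (ex 640 ± 24 nm, em >700 nm) was done at 6 h or 48 h, comparing tumor with adjacent normal tissue.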

[26] = Cleavage of ACPP by PyMT tumor cystic fluid; type: in vitro ADME, mouse; conditions: 5 μM Cy5-labeled peptide, 2% cystic fluid from PyMT tumors, 2 h, 37 °C, gel
How it was run: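 Cystic fluid was aspirated with a 28-gauge syringe from surgically exposed fluid-filled mammary tumor nodules of PyMT mice. 5 μM Cy5 peptide in PBS with 1 μM ZnCl2 was digested with cystic fluid (2%) at 37 °C. Aliquots were taken from 20 min to 18 h, with 2 h reported. Protease inhibitors (e.g. Ca-DTPA, TPEN, aprotinin, E-64, leupeptin, pepstatin A) were used at manufacturers' recommended concentrations. Read-out was gel fluorescence.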

[27] = system: MMP-8; test: MMP-8
[28] = system: MMP-13; test: MMP-13
[29] = system: hepsin; test: hepsin; conditions: up to 2 h
[30] = system: legumain; test: legumain
[31] = system: matriptase; test: matriptase
[32] = system: enterokinase; test: enterokinase; conditions: up to 2 h
[33] = system: prostate-specific antigen; test: prostate-specific antigen; conditions: up to 2 h
[34] = Effect of inhibitors on cleavage of RLQLKL ACPP by PyMT tumor cystic fluid; type: biochemical, mouse; conditions: 5 μM Cy5-labeled RLQLKL ACPP, 2% cystic fluid, 2 h; 5 mM Ca-DTPA, 50 μM TPEN, 18 μM SB3CT, 50 nM GM6001, 0.26 μM prinomastat, 150 nM aprotinin, 100 μM leupeptin, 60 μM α1-antitrypsin; gel
How it was run: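 Cystic fluid was aspirated by syringe from surgically exposed fluid-filled mammary tumor nodules of PyMT mice. The 5 μm Cy5 peptide was incubated at 37 °C for 2 h in PBS with 1 μm ZnCl2. Inhibitors were used at manufacturer-recommended concentrations, including 10 μm E-64, 1 μm pepstatin A, protease inhibitor mixture III (1:1000) and mixture III plus DTPA. Cleavage was read by Tricine gel electrophoresis and Cy5 fluorescence imaging.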

[35] = Effect of inhibitors on cleavage of RLQLKL ACPP by tumor extract; type: biochemical, mouse; conditions: 5 μM Cy5-labeled RLQLKL ACPP, tumor extract 2.0 to 0.25%; 60 μM α1-antitrypsin; gel
How it was run: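 Fresh tumor tissue was gently homogenized in PBS on ice and spun at 14,000 × g for 1 min; the supernatant served as the extract. The 5 μm Cy5 peptide was digested at 37 °C in PBS containing 1 μm ZnCl2, with or without 60 μm α1-antitrypsin. Aliquots were taken from 20 min to 18 h, with the 2-h point reported. Cleavage was quantified by Tricine gel and fluorescence imaging.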

[36] = molecular target: plasmin (Homo sapiens, UniProt P00747); test: Effect of inhibitor on plasmin cleavage of RLQLKL ACPP; type: biochemical; conditions: 5 μM Cy5-labeled RLQLKL ACPP, gel
Sequence of plasmin (P00747 581-810 limits assumed): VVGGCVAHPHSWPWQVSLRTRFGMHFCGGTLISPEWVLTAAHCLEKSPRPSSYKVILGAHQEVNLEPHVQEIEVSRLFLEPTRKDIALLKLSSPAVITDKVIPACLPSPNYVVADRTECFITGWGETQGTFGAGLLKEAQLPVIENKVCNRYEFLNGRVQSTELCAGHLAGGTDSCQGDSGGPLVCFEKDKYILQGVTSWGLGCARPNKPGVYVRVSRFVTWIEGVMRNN
Sequence of plasmin (P00747 97-580 partner limits assumed): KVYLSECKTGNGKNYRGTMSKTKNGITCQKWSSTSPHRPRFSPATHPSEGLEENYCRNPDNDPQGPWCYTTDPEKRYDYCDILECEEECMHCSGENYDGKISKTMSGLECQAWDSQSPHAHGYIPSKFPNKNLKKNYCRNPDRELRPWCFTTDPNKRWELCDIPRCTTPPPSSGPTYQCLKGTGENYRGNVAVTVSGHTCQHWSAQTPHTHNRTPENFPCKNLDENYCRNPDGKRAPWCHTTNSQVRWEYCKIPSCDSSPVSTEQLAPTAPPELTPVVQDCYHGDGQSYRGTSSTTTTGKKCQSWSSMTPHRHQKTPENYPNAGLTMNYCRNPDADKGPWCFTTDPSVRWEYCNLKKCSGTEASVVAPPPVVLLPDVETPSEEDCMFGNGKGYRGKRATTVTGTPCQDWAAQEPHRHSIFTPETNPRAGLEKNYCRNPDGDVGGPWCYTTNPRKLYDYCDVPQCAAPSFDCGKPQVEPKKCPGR

Sequence of MMP-2 (P08253 110-660): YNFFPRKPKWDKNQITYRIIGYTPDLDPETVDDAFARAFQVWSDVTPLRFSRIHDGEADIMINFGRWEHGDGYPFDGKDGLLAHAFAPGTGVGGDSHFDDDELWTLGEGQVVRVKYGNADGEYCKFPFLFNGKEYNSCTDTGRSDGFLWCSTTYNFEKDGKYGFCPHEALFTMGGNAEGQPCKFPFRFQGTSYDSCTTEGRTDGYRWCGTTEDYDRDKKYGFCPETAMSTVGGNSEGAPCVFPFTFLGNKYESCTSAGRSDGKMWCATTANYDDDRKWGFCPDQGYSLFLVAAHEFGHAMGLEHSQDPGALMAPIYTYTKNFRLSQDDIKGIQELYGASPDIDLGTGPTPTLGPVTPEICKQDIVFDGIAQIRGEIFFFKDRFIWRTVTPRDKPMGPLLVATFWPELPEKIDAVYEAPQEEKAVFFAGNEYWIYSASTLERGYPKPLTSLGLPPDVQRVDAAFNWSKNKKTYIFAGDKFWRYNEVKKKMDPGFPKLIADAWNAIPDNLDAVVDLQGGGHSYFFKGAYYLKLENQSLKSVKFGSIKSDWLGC

Molecule: CC[N+]1=C(C=CC=CC=C2N(CCCCCC(=O)NCCN3C(=O)CC(SC[C@@H](NC(=O)[C@@H](CCCNC(=N)N)NC(=O)[C@@H](CCCNC(=N)N)NC(=O)[C@@H](CCCNC(=N)N)NC(=O)[C@@H](CCCNC(=N)N)NC(=O)[C@@H](CCCNC(=N)N)NC(=O)[C@@H](CCCNC(=N)N)NC(=O)[C@@H](CCCNC(=N)N)NC(=O)[C@@H](CCCNC(=N)N)NC(=O)[C@@H](CCCNC(=N)N)NC(=O)[C@H](CC(C)C)NC(=O)[C@H](CCCCN)NC(=O)[C@H](CC(C)C)NC(=O)[C@H](CCC(N)=O)NC(=O)[C@H](CC(C)C)NC(=O)[C@H](CCCNC(=N)N)NC(=O)CCCCCNC(=O)[C@@H](CCC(=O)O)NC(=O)[C@@H](CCC(=O)O)NC(=O)[C@@H](CCC(=O)O)NC(=O)[C@@H](CCC(=O)O)NC(=O)[C@@H](CCC(=O)O)NC(=O)[C@@H](CCC(=O)O)NC(=O)[C@@H](CCC(=O)O)NC(=O)[C@@H](CCC(=O)O)NC(=O)[C@H](N)CCC(=O)O)C(N)=O)C3=O)c3ccc(S(=O)(=O)O)cc3C2(C)C)C(C)(C)c2cc(S(=O)(=O)[O-])ccc21 (stereo partly shown) [RLQLKL ACPP]
- percentage of cleavage by MMP-2 [1]: less than 3%
- percentage of cleavage by MMP-9 [2]: less than 3%
- metabolised at 2 h, 5 μM [3]: < 3%
- percentage of cleavage by kallikrein 5 [4]: less than 3%
- percentage of cleavage by thrombin [5]: less than 3%
- percentage of cleavage by urokinase plasminogen activator ([6]; 5 μM Cy5-labeled peptide, 50 nM enzyme, 2 h, Tricine gel, UVP software): less than 3%
- cleavage by urokinase (in words) ([6]; purified enzyme, data not shown): no cleavage
- percentage of cleavage by tissue plasminogen activator [7]: less than 3%
- metabolised at 2 h, 5 μM [8]: < 3%
- percentage of cleavage by factor IXa [9]: less than 3%
- percentage of cleavage by factor Xa [10]: less than 3%
- percentage of cleavage by factor XIa [11]: less than 3%
- percentage of cleavage by factor XIIa [12]: less than 3%
- percentage of cleavage by cathepsin B [13]: less than 3%
- percentage of cleavage by cathepsin L [14]: less than 3%
- metabolised at 2 h, 5 μM [15]: < 3%
- cleavage by MMP-8 (in words) [16]: no cleavage
- cleavage by MMP-13 (in words) [17]: no cleavage
- cleavage by matriptase (in words) [18]: no cleavage
- cleavage by legumain (in words) [19]: no cleavage
- cleavage by MMP12 (in words) [20]: minimal cleavage
- cleavage by pancreatic elastase (in words) [21]: effectively cleaved
- cleavage by leukocyte elastase (in words) [22]: effectively cleaved
- SUV at 6 h [23]: 0.39 ± 0.14 SUV
- SUV at 6 h [24]: 0.7 ± 0.27 SUV
- skin uptake versus PLGLAG ACPP (in words) [25]: significantly less
- cleavage by cystic fluid (in words) [26]: similarly to tumor tissue extracts

- not cleaved [27]: no cleavage
- not cleaved [28]: no cleavage
- not cleaved [29]: less than 3% cleavage
- not cleaved [30]: no cleavage
- not cleaved [31]: no cleavage
- not cleaved [32]: less than 3% cleavage
- not cleaved [33]: less than 3% cleavage
Molecule: NH2-e9-(ahx)-RLQLKL-r9-c-(Cy5)-NH2

- inhibition of plasmin cleavage of RLQLKL ACPP (in words) [36]: did inhibit
B1: serpin F2/α2-antiplasmin: plasmin-specific inhibitor (protein, UniProt P08697 40-491, looked up)
Alpha-2-antiplasmin: NQEQVSPLTLLKLGNQEPGGQTALKSPPGVCSRDPTPEQTHRLARAMMAFTADLFSLVAQTSTCPNLILSPLSVALALSHLALGAQNHTLQRLQQVLHAGSGPCLPHLLSRLCQDLGPGAFRLAARMYLQKGFPIKEDFLEQSEQLFGAKPVSLTGKQEDDLANINQWVKEATEGKIQEFLSGLPEDTVLLLLNAIHFQGFWRNKFDPSLTQRDSFHLDEQFTVPVEMMQARTYPLRWFLLEQPEIQVAHFPFKNNMSFVVLVPTHFEWNVSQVLANLSWDTLHPPLVWERPTKVRLPKLYLKHQMDLVATLSQLGLQELFQAPDLRGISEQSLVVSGVQHQSTLELSEVGVEAAAATSIAMSRMSLSSFSVNRPFLFFIFEDTTGLPLFVGSVRNPNPSAPRELKEQQDSPGNKDFLQSLKGFPRGDKLFGPDLKLVPPMEEDYPQFGSPK
- inhibition of cystic fluid cleavage of RLQLKL ACPP (in words) [34]: did not inhibit
- inhibition of tumor extract cleavage of RLQLKL ACPP (in words) [35]: did not inhibit
